In the library only some 2.6% were active in any assay of this set; here they are far more common.
HSV augment – HSV replication enhancement | HSV replication augmentation in cells, fold increase | maximum fold increase | 220,000 compounds, 0.005% hits | AID 1956; in the data active means maximum fold increase above about 1.5; inconclusive means no clear call, values can overlap the other calls; tested in PC3 cells
Hsp70 act – Hsp70 transcriptional activation, primary screen; HeLa Hsp70 promoter luciferase reporter, luminescence; scaled: vehicle 0, proteasome-inhibitor control 100%; activation, % at 10 µM; 200,000 compounds, 0.04% hits; AID 1203;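 active means activation above the mean across all tested compounds plus 3 SD, cutoff set per campaign, cut at about 5.5% in these data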
HSF-1 act – increases HSF-1 driven luciferase reporter signal | 300,000 compounds, 1.7% hits | activation, % at 9 µM | AID 504408 | NIH3T3-HGL HSF-1 luciferase reporter, MG132, 8 h; 100% = twice DMSO control signal;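 active means mean replicate activation of at least 50% with a set share of replicates each reaching 50%; inconclusive means only one of those two conditions met; inactive means mean below 50% and too few replicates reaching it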
HSF1 inh – HSF1 inhibition; NIH3T3-HGL HSE-luciferase, MG132-induced, luminescence 8 h; hits give low values; activity change, negative = inhibition, % at 7.5 µM (by protocol); 300,000 compounds, 0.77% hits; AID 2098;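 active means more than half of replicate wells show activity change below -50%, luminescence cut by over half; inconclusive means some wells, but at most half, below -50%; inactive means no replicate well below -50%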;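 further: luciferase reports HSF-1 transcriptional activity via heat shock element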
MDM2 E3 inh – Mdm2 E3 ligase (human) inhibition; cell-based MDM2 ubiquitination luciferase reporter, 2 h; 0 = plate control, 100 = twice control, blank-subtracted; signal enhancement, % at 5 µM; 210,000 compounds, 0.11% hits; AID 1230; Q00987;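 active means signal enhancement of 30% or more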;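 further: luminescence tracks abundance of the self-degrading MDM2-luciferase fusion protein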
Target sequence (Q00987 whole entry, looked up, the tested form may be a part): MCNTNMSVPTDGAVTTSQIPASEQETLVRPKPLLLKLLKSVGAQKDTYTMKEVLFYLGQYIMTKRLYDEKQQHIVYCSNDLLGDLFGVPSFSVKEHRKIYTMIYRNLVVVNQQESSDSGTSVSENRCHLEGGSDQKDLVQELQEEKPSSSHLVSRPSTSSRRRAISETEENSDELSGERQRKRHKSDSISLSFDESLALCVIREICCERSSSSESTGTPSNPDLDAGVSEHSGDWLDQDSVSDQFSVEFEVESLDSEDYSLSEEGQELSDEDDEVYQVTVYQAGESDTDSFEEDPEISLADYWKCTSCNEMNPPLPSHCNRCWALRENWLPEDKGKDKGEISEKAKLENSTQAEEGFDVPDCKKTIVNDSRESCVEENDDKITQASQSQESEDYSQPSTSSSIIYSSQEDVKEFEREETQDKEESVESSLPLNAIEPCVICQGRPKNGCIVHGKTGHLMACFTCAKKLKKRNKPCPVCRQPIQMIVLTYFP
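test system = mammalian cells stably expressing self-ubiquitinating, self-degrading MDM2 E3–luciferase fusion | quantity = 2000 cells/well | incubation = cell settling 4 h, compound treatment 2 h, both 37 °C | signal = luminescence with SteadyLite reagent, 15 min at room temperature | evaluation = % enhancement relative to plate controls after blank subtraction | benchmarks = plate controls and plate blanks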
Rad51 HR inh – blocks human Rad51 in homologous recombination. 200,000 compounds, 0.085% hits. inhibition, % at 10 µM. hRad51 DNA strand exchange, fluorescence dequenching;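 active means inhibition above 40% at the single screening dose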
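material = hRad51 filaments on single-stranded DNA | reagent = Donor/quencher-labelled 47-bp dsDNA substrate | compound = 10 µM final, single point | schedule = strand-exchange reaction 15 min at room temperature | measured by = fluorescein emission 520 nm, excitation 485 nm | read-out basis = % inhibition versus plate control and blank means | benchmarks = plate controls and plate blanks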
A number is an active result.

How did O=C(O)c1cccc(S(=O)(=O)N2CCC(n3nnc4cc(C(F)(F)F)ccc43)CC2)c1 do in these assays?
HSF-1 act: 79.4; HSF1 inh: inactive

How did Cc1ccccc1NC(=O)c1nc(S(C)(=O)=O)ncc1Cl do in these assays?
HSF-1 act: 113.3; HSF1 inh: inactive

What do the screens show for `Cc1ccc(NC(=O)c2ccc(CSc3nnc(C)s3)cc2)cc1`?
HSV augment: inactive; Hsp70 act: inactive; HSF-1 act: inconclusive; HSF1 inh: inactive; MDM2 E3 inh: inactive; Rad51 HR inh: inactive

Results for Cc1cc(C)nc(NS(=O)(=O)c2ccccc2)n1 ?
HSV augment: inactive; Hsp70 act: inactive; HSF-1 act: inactive; HSF1 inh: inactive; MDM2 E3 inh: inactive; Rad51 HR inh: inactive

Results for Cc1c(C(=O)N2CCCCC2)c(S(=O)(=O)Nc2ccc(F)cc2F)c(C)n1C ?
HSF-1 act: inactive; HSF1 inh: inactive

Results for O=C(CCn1c(=O)[nH]c2ccsc2c1=O)NCc1ccc(F)cc1 ?
HSV augment: inactive; Hsp70 act: inactive; HSF-1 act: inactive; HSF1 inh: inactive; MDM2 E3 inh: inactive; Rad51 HR inh: inactive

How did Cc1nnc(NC(=O)c2nc(S(=O)(=O)Cc3ccccc3)ncc2Cl)s1 do in these assays?
HSF-1 act: inactive; HSF1 inh: inactive

How did CC(C(=O)NCc1ccco1)n1ccc2cc(S(=O)(=O)N3CCCCC3)ccc21 (configuration not stated) do in these assays?
HSF-1 act: inactive; HSF1 inh: inactive

Results for CCC(C(=O)NCc1ccccn1)n1c2ccccc2c2nc(=O)cc(C)n21 (configuration not stated) ?
HSF-1 act: inactive; HSF1 inh: inactive

Results for Cc1c(-c2ccc(Br)cc2)nc2ccccn12 ?
HSV augment: inactive; Hsp70 act: inactive; HSF-1 act: 51; HSF1 inh: inactive; MDM2 E3 inh: inactive; Rad51 HR inh: inactive

How did O=C(Nc1nccs1)c1cccc(N2C(=O)c3cccc4c([N+](=O)[O-])ccc(c34)C2=O)c1 do in these assays?
Hsp70 act: inactive; HSF-1 act: 170; HSF1 inh: inactive; MDM2 E3 inh: inactive

Results for COc1ccccc1-c1cc(C(F)(F)F)nc(S(=O)(=O)CCCC(=O)NCc2ccc(F)cc2)n1 ?
HSV augment: inactive; Hsp70 act: inactive; HSF-1 act: inactive; HSF1 inh: -79.8; MDM2 E3 inh: inactive; Rad51 HR inh: inactive

What do the screens show for `COc1ccc(OC)c2c1C(=O)C(Cl)=C(Cl)C2=O`?
HSV augment: inactive; HSF-1 act: inactive; HSF1 inh: -69.8; MDM2 E3 inh: inactive; Rad51 HR inh: inactive

What do the screens show for `COc1ccc(OC)c(NS(=O)(=O)Cc2ccccc2)c1`?
Hsp70 act: inactive; HSF-1 act: inactive; HSF1 inh: inactive; MDM2 E3 inh: inactive

What do the screens show for `CCOc1ccc(N2C(=O)/C(=C\c3ccc(OC)c(O)c3)S(=O)(=O)C2c2cccc([N+](=O)[O-])c2)cc1` (configuration not stated)?
HSV augment: inactive; Hsp70 act: inactive; MDM2 E3 inh: inactive; Rad51 HR inh: inactive

Results for O=C(NC1CC1)c1cc2cc3ccccc3nc2s1 ?
HSF-1 act: inactive; HSF1 inh: inactive

What do the screens show for `Nc1nnnn1CC(=O)N/N=C/c1cccs1`?
HSV augment: inactive; HSF-1 act: inactive; HSF1 inh: inactive; MDM2 E3 inh: inactive; Rad51 HR inh: inactive

Results for O=C(c1ccc(F)cc1)N1CCCC(N2CCN(Cc3ccc4c(c3)OCO4)CC2)C1 (configuration not stated) ?
HSF-1 act: inactive; HSF1 inh: -54

How did COc1ccccc1/C=C/C(=O)Nc1cccnc1Cl do in these assays?
HSF-1 act: inactive; HSF1 inh: inactive

Results for NC(=O)c1nsc(C(=O)N(c2cccc(F)c2)C(C(=O)NC2CCCC2)c2ccco2)c1N (configuration not stated) ?
HSF-1 act: inactive; HSF1 inh: -81

Results for CCCCC(C(=O)NC1CCCC1)N(C(=O)c1snc(C(N)=O)c1N)c1ccc(OCC)cc1 (configuration not stated) ?
HSF-1 act: inactive; HSF1 inh: inactive

How did CCN(/C=N/c1sc2c(c1C#N)CCCCC2)CC do in these assays?
HSV augment: inactive; Hsp70 act: inactive; HSF-1 act: 59.9; HSF1 inh: inactive; MDM2 E3 inh: inactive; Rad51 HR inh: inactive

Results for CCOC(=O)CSc1cc(C)c(C#N)c2nc3ccccc3n12 ?
HSV augment: inactive; Hsp70 act: inactive; HSF-1 act: 58.5; HSF1 inh: inactive; MDM2 E3 inh: inactive; Rad51 HR inh: inactive

Results for CCCC(=O)Nc1ccc(Cl)c(NC(=O)c2ccc([N+](=O)[O-])cc2Cl)c1 ?
HSV augment: inactive; Hsp70 act: inactive; HSF-1 act: inactive; HSF1 inh: -63.7; MDM2 E3 inh: inactive; Rad51 HR inh: inactive

Results for O=c1ccc2cc3c(-c4ccccc4)coc3cc2o1 ?
HSF-1 act: inactive; HSF1 inh: inactive

How did Cc1nn(CC(=O)Nc2ccc(S(=O)(=O)N(C)C)cc2)c(C)c1[N+](=O)[O-] do in these assays?
HSV augment: inactive; Hsp70 act: inactive; HSF-1 act: inactive; HSF1 inh: inactive; MDM2 E3 inh: inactive; Rad51 HR inh: inactive

How did C=CCOC(=O)C1=C[C@@H](c2csc3ccccc23)C[C@@H](OCCCCO)O1 do in these assays?
HSV augment: inactive; HSF-1 act: inactive; HSF1 inh: inactive; Rad51 HR inh: inactive

How did CCCc1cc(=O)oc2cc(C)cc(OCC(=O)Nc3cccnc3)c12 do in these assays?
HSF-1 act: inactive; HSF1 inh: inactive

Results for S=C(N/N=C/c1ccco1)NC1CC2CCC1C2 (configuration not stated) ?
HSF-1 act: 57.9; HSF1 inh: inactive

Results for Cc1cc(C)nc(-n2nc(C)c(Sc3ccc(F)cc3)c2N)n1 ?
HSV augment: inactive; Hsp70 act: inactive; HSF-1 act: 62; HSF1 inh: inactive; MDM2 E3 inh: inactive; Rad51 HR inh: inactive

Results for O=C(Nc1nc(-c2cccs2)cs1)c1cccc(S(=O)(=O)N2CCCCCC2)c1 ?
HSV augment: inconclusive; Hsp70 act: inactive; HSF-1 act: inactive; HSF1 inh: -61; MDM2 E3 inh: inactive; Rad51 HR inh: inactive

Results for CCC(=O)NC(=S)Nc1ccc(S(=O)(=O)N2CCN(C)CC2)cc1 ?
HSV augment: inactive; Hsp70 act: inactive; HSF-1 act: 78.9; HSF1 inh: inactive; MDM2 E3 inh: inactive; Rad51 HR inh: inactive

How did CC1Oc2ccccc2N(CC(=O)NC2CC2)C1=O (configuration not stated) do in these assays?
HSF-1 act: inactive; HSF1 inh: inactive

How did c1ccc2sc(Nc3nc4cc5c(cc4s3)OCO5)nc2c1 do in these assays?
HSV augment: inactive; Hsp70 act: inactive; HSF-1 act: 76; HSF1 inh: inactive; MDM2 E3 inh: inactive; Rad51 HR inh: inactive
